Reference: ChEMBL document CHEMBL1158391, “Synthesis and antileishmanial activity of novel 2,4,6-trisubstituted pyrimidines and 1,3,5-triazines” (Eur J Med Chem, 2009)
In brackets after ≈: the same amount, converted by molar mass. Activity calls are given as the source filed them. The rule behind the calls is not given here.

What was measured:
Leishmania donovani [1] = experiment: Antileishmanial activity against Leishmania donovani MHOM/IN/80/Dd8 promastigotes at 10 ug/ml after 72 hrs; format: functional
How it was run: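 Promastigotes were transfected with firefly luciferase and kept in medium 199 with 10% foetal calf serum, penicillin/streptomycin and G418. Late-log cells (5×10⁵/well) were exposed for 72 h to serial dilutions (1–10 range) in DMSO, with DMSO controls. Luminescence was read with Steady-Glo. % inhibition = (N − n)×100/N, using mean RLU of control (N) and treated (n) wells.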

Leishmania donovani [2] = experiment: Antileishmanial activity against Leishmania donovani MHOM/IN/80/Dd8 amastigotes infected in mouse J774A.1 cells after 72 hrs; format: functional, organism-based; details: MHOM/IN/80/Dd8, J774.A1, 72 h
How it was run: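 J774A.1 macrophages (1.5×10⁴/well) were cultured in RPMI-1640 with 10% foetal calf serum at 37 °C in CO₂. After 24 h they were infected with stationary-phase luciferase-transfected promastigotes (2.25×10⁵/well), which transform into amastigotes. Test material (0.25–10 range) in complete medium was then applied for 72 h. Steady-Glo luminescence of treated wells was compared with untreated controls.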

[3] = Cytotoxicity against mouse J774A1 cells after 72 hrs by MTT assay; format: cell-based, J774.A1
How it was run: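 J774A.1 cells were kept in RPMI with 10% foetal calf serum and gentamycin. Cells (1×10⁴/well) were exposed to graded concentrations diluted from DMSO stocks for 72 h at 37 °C in humidified CO₂. MTT (5 mg/ml stock in PBS) was added for 2 h, and formazan was dissolved in DMSO and read at 544 nm. CC50 was the concentration giving 50% viability loss versus medium-only cells, estimated by template.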

[4] = (§1) Selectivity index, ratio of CC50 for mouse J774A1 cells to IC50 for Leishmania donovani MHOM/IN/80/Dd8 amastigotes; format: functional, J774.A1
How it was run: (§2)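 Ratio of J774A.1 CC50 (MTT, 72 h) to IC50 from the luciferase assay on intracellular amastigotes in J774A.1 macrophages (72 h exposure).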

Leishmania donovani [5] = experiment: Antileishmanial activity against Leishmania donovani MHOM/IN/80/Dd8 amastigotes infected in golden hamster at 50 mg/kg, ip administered 5 times per day for 5 days; format: functional
How it was run: (§3)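 Golden hamsters infected with L. donovani MHOM/IN/80/Dd8 were randomized into groups by parasite burden, 4–6 animals per sample. Intraperitoneal dosing began 2 days after biopsy. Post-treatment biopsy was taken on day 7 after the last dose, and amastigotes were counted by Giemsa staining. Percentage inhibition was calculated from actual and initial counts in treated animals and the fold increase in untreated controls.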

Leishmania donovani [6] = experiment: Antileishmanial activity against Leishmania donovani MHOM/IN/80/Dd8 promastigotes at 0.5 ug/ml after 72 hrs; format: functional
Leishmania donovani [7] = experiment: Antileishmanial activity against Leishmania donovani MHOM/IN/80/Dd8 amastigotes infected in golden hamster at 20 mg/kg, ip administered 5 times per day for 5 days; format: functional; details: route intraperitoneal; how it was run: as §3
Leishmania donovani [8] = experiment: Antileishmanial activity against Leishmania donovani MHOM/IN/80/Dd8 promastigotes at […] after 72 hrs; format: functional, organism-based
J774.A1 = experiment: as §1; format: functional; how it was run: as §2
Leishmania donovani [9] = experiment: Antileishmanial activity against Leishmania donovani MHOM/IN/80/Dd8 amastigotes infected in golden hamster at 40 mg/kg, ip administered 5 times per day for 5 days; format: functional, organism-based; parameters: dose 40 mg/kg; how it was run: as §3

Row | IC50 (Leishmania donovani [2]) [µg/mL] | Compound | Activity (Leishmania donovani [1]) | CC50 at 72 h [3] [µg/mL] | Ratio CC50/IC50 [4] | further results
1 | 1.8 (≈ 3.26 µM) | COc1cc(-c2cc(SC)nc(Nc3nc(N4CCCCC4)nc(N4CCCCC4)n3)n2)cc(OC)c1OC | 90.8% | 51.7 (≈ 93.5 µM) | 28.7 | Activity (Leishmania donovani [5]; route intraperitoneal): 56.58%
2 | – | CCCCNc1nc(NCCCC)nc(Nc2nc(SC)cc(-c3cc(OC)c(OC)c(OC)c3)n2)n1 | 75.5% | – | – | –
3 | – | CCCCNc1nc(NCCCC)nc(Nc2nc(SC)cc(-c3ccc(OC)c(OC)c3)n2)n1 | 78.6% | – | – | –
4 | 7.09 (≈ 20.6 µM) | COc1cc(-c2cc(N3CCCCC3)nc(N)n2)cc(OC)c1OC | 88% | 10.4 (≈ 30.3 µM) | 1.47 | –
5 | 4.88 (≈ 8.34 µM) | CCN(CC)CCNc1nc(NCCN(CC)CC)nc(Nc2nc(SC)cc(-c3ccc(OC)c(OC)c3)n2)n1 | 94.7% | 42 (≈ 71.8 µM) | 8.6 | –
6 | 9.68 (≈ 18.4 µM) | COc1ccc(-c2cc(SC)nc(Nc3nc(N4CCOCC4)nc(N4CCOCC4)n3)n2)cc1OC | 90.5% | 23.9 (≈ 45.3 µM) | 2.46 | –
7 | 4.99 (≈ 15 µM) | CCCCNc1cc(-c2cc(OC)c(OC)c(OC)c2)nc(N)n1 | 84.4% | 49.9 (≈ 150 µM) | 10 | Activity (Leishmania donovani [5]; route intraperitoneal): 54.1%
8 | – | N=C(N)c1ccc(OCCCCCOc2ccc(C(=N)N)cc2)cc1 [PENTAMIDINE] | – | 31.3 (≈ 92 µM) | – | Activity (Leishmania donovani [6]): 85%; Activity (Leishmania donovani [7]): 84.1%
9 | 7.02 (≈ 12.6 µM) | COc1cc(-c2cc(SC)nc(Nc3nc(N4CCOCC4)nc(N4CCOCC4)n3)n2)cc(OC)c1OC | 80.8% | 10.8 (≈ 19.5 µM) | 1.54 | –
10 | 1.04 (≈ 2.08 µM) | COc1cc(-c2cc(SC)nc(Nc3nc(NC(C)C)nc(NC(C)C)n3)n2)cc(OC)c1OC | 94.5% | 1.9 (≈ 3.8 µM) | 1.82 | –
11 | – | COc1cc(-c2cc(NCCN3CCOCC3)nc(N)n2)cc(OC)c1OC | 68.5% | – | – | –
12 | 2.27 (≈ 4.82 µM) | CCCNc1nc(NCCC)nc(Nc2nc(SC)cc(-c3ccc(OC)c(OC)c3)n2)n1 | 85.6% | 14.3 (≈ 30.5 µM) | 6.31 | –
13 | – | COc1cc(-c2cc(N3CCOCC3)nc(N)n2)cc(OC)c1OC | 43.9% | – | – | –
14 | – | sodium stibogluconate | – | – | – | Activity (Leishmania donovani [8]): 40%; Ratio CC50/IC50 (J774.A1): 5.53; Activity (Leishmania donovani [5]): 48.5%; Activity (Leishmania donovani [9]): 92%
15 | 0.89 (≈ 1.61 µM) | COc1ccc(-c2cc(SC)nc(Nc3nc(N4CCN(C)CC4)nc(N4CCN(C)CC4)n3)n2)cc1OC | 99.8% | 36.2 (≈ 65.6 µM) | 40.71 | –
16 | 1.34 (≈ 2.3 µM) | COc1cc(-c2cc(SC)nc(Nc3nc(N4CCN(C)CC4)nc(N4CCN(C)CC4)n3)n2)cc(OC)c1OC | 99.5% | 16.5 (≈ 28.4 µM) | 12.34 | –

Row | IC50 (Leishmania donovani [2]) [µg/mL] | Compound | Activity (Leishmania donovani [1]) | CC50 at 72 h [3] [µg/mL] | Ratio CC50/IC50 [4] | further results
17 | – | COc1ccc(-c2cc(SC)nc(Nc3nc(NCCCN4CCOCC4)nc(NCCCN4CCOCC4)n3)n2)cc1OC | 35.2% | – | – | –
18 | – | COc1cc(-c2cc(NCCCN3CCOCC3)nc(N)n2)cc(OC)c1OC | 46.9% | – | – | –
19 | – | COc1ccc(-c2cc(SC)nc(Nc3nc(NC(C)C)nc(NC(C)C)n3)n2)cc1OC | inactive | – | – | –
20 | – | COc1ccc(-c2cc(SC)nc(Nc3nc(NC(C)(C)C)nc(NC(C)(C)C)n3)n2)cc1OC | inactive | – | – | –
21 | 2.97 (≈ 5.62 µM) | COc1cc(-c2cc(SC)nc(Nc3nc(NC(C)(C)C)nc(NC(C)(C)C)n3)n2)cc(OC)c1OC | 95.8% | 9.8 (≈ 18.5 µM) | 3.29 | –
22 | – | CCN1CCN(c2nc(Nc3nc(SC)cc(-c4ccc(OC)c(OC)c4)n3)nc(N3CCN(CC)CC3)n2)CC1 | inactive | – | – | –
23 | – | COc1cc(-c2cc(N3CCN(C)CC3)nc(N)n2)cc(OC)c1OC | 63.88% | – | – | –
24 | – | CCN(CC)CCNc1nc(NCCN(CC)CC)nc(Nc2nc(SC)cc(-c3cc(OC)c(OC)c(OC)c3)n2)n1 | inactive | – | – | –
25 | – | COc1ccc(-c2cc(SC)nc(Nc3nc(N4CCCCC4)nc(N4CCCCC4)n3)n2)cc1OC | 53.8% | – | – | –
26 | 4.56 (≈ 7.47 µM) | CCN1CCN(c2nc(Nc3nc(SC)cc(-c4cc(OC)c(OC)c(OC)c4)n3)nc(N3CCN(CC)CC3)n2)CC1 | 100% | 27.4 (≈ 44.8 µM) | 6 | –
27 | – | COc1cc(-c2cc(SC)nc(Nc3nc(NCCN4CCOCC4)nc(NCCN4CCOCC4)n3)n2)cc(OC)c1OC | 42.5% | – | – | –
28 | – | COc1ccc(-c2cc(SC)nc(Nc3nc(NCCN4CCOCC4)nc(NCCN4CCOCC4)n3)n2)cc1OC | inactive | – | – | –
29 | – | COc1cc(-c2cc(SC)nc(Nc3nc(NCCCN4CCOCC4)nc(NCCCN4CCOCC4)n3)n2)cc(OC)c1OC | 75.2% | – | – | –
30 | – | CCCNc1nc(NCCC)nc(Nc2nc(SC)cc(-c3cc(OC)c(OC)c(OC)c3)n2)n1 | 86.7% | 1.46 (≈ 2.92 µM) | – | –
31 | 5.12 (≈ 13.6 µM) | CCN(CC)CCNc1cc(-c2cc(OC)c(OC)c(OC)c2)nc(N)n1 | 95.1% | 81.5 (≈ 217 µM) | 15.92 | Activity (Leishmania donovani [5]; route intraperitoneal): 48.46%
